Here are results for one molecule from ChEMBL document CHEMBL5357047, “The development of thymol-isatin hybrids as broad-spectrum antibacterial agents with potent anti-MRSA activity” (RSC Med Chem, 2024).

Molecules are shown by their SMILES. In brackets after ≈: the same amount, converted by molar mass. Activity calls are given as the source filed them. The rule behind the calls is not given here.

In data set [1] the test system is Staphylococcus aureus. The experiment in a line: Antibacterial activity against Staphylococcus aureus MTCC 740 assessed as inhibition of bacterial growth at 50 uM measured after 48 hrs by agar well diffusion method. The format is functional. The note with it: read-out: IZ.
Data set [2] has as its system Staphylococcus aureus. Put plainly: Antibacterial activity against clinically isolated Staphylococcus aureus RBRJ010 assessed as inhibition of bacterial growth at 50 uM measured after 48 hrs by agar well diffusion method. The format is functional. The note with it: read-out: IZ. Background: Agar diffusion results depend on both activity and mobility in agar.
The subject of the next data set is Enterococcus faecalis. The experiment in a line: Antibacterial activity against clinically isolated Enterococcus faecalis RBRJ015 assessed as inhibition of bacterial growth at 50 uM measured after 48 hrs by agar well diffusion method. The format is functional. The following applies: read-out: IZ.
The subject of data set [3] is Klebsiella pneumoniae. The experiment in a line: Antibacterial activity against Klebsiella pneumoniae MTCC 109 assessed as inhibition of bacterial growth at 50 uM measured after 48 hrs by agar well diffusion method. The class given is functional. The following applies: read-out: IZ.
Data set [4] has as its system Klebsiella pneumoniae. Put plainly: Antibacterial activity against clinically isolated Klebsiella pneumoniae RBRJ024 assessed as inhibition of bacterial growth at 50 uM measured after 48 hrs by agar well diffusion method. The class given is functional. The note with it: read-out: IZ.
Data set [5] deals with Escherichia coli. The experiment in a line: Antibacterial activity against Escherichia coli MTCC 119 assessed as inhibition of bacterial growth at 50 uM measured after 48 hrs by agar well diffusion method. The note with it: read-out: IZ. The class given is functional.
The test system of data set [6] is Escherichia coli. Put plainly: Antibacterial activity against clinically isolated Escherichia coli RBRJ005 assessed as inhibition of bacterial growth at 50 uM measured after 48 hrs by agar well diffusion method. The format is functional. The following applies: read-out: IZ.
In the next data set the test system is Enterobacter cloacae. The experiment in a line: Antibacterial activity against clinically isolated Enterobacter cloacae RBRJ017 assessed as inhibition of bacterial growth at 50 uM measured after 48 hrs by agar well diffusion method. The format is functional. The note with it: read-out: IZ.
Another data set concerns Acinetobacter baumannii. The experiment in a line: Antibacterial activity against clinically isolated Acinetobacter baumannii RBRJ027 assessed as inhibition of bacterial growth at 50 uM measured after 48 hrs by agar well diffusion method. The class given is functional. The following applies: read-out: IZ.
Data set [7] concerns Staphylococcus aureus. Put plainly: Antibacterial activity against Staphylococcus aureus MTCC 740 assessed as inhibition of bacterial growth measured after 48 hrs by broth microdilution method. The format is functional. For orientation: Broth dilution looks for growth in wells or tubes with falling amounts of substance.
Data set [8] relates to Staphylococcus aureus. The experiment in a line: Antibacterial activity against clinically isolated Staphylococcus aureus RBRJ010 assessed as inhibition of bacterial growth measured after 48 hrs by broth microdilution method. The class given is functional.
Data set [9] relates to Staphylococcus aureus. Put plainly: Antibacterial activity against clinically isolated Methicillin-resistant Staphylococcus aureus assessed as inhibition of bacterial growth measured after 48 hrs by broth microdilution method. The format is functional.
In data set [10] the test system is Staphylococcus aureus. The experiment in a line: Bactericidal activity against Staphylococcus aureus MTCC 740 assessed as inhibition of bacterial growth measured after 48 hrs by agar plate method. The format is functional. Put shortly:
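MBC: aliquots from microdilution wells without colour change subcultured on drug-free Mueller Hinton agar, 48 h at 37 °C aerobically. MBC is the lowest concentration with no visible growth. Triplicate.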

The nature of data set [11]: Cytotoxicity against mouse L929 cells assessed as reduction in cell viability measured after 72 hrs by MTT assay. The class given is toxicity, cell-based. Put shortly:
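L929 cells (ATCC) grown in DMEM with 10% FBS and penicillin/streptomycin at 37 °C, 5% CO2; seeded at 5 × 10^3 cells per well and exposed to serial dilutions for 72 h, paclitaxel as positive control. MTT (5 mg mL−1), formazan dissolved in DMSO, absorbance at 490 nm; viability relative to control after blank subtraction; IC50 in μM.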

A short description of data set [12]: Selectivity index, ratio of IC50 for cytotoxicity against mouse L929 cells to MIC for antibacterial activity against clinically isolated Methicillin-resistant Staphylococcus aureus. The format is toxicity, cell-based. The note with it: read-out: Selectivity Index.
Data set [13] relates to Staphylococcus aureus. The experiment in a line: Bactericidal activity against Methicillin-resistant Staphylococcus aureus assessed as reduction in colony formation units at 1 to 2XMIC measured after 48 hrs by time-kill assay. The class given is functional, organism-based. Put shortly:
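Samples taken at 1, 2, 4, 8, 12, 24 and 48 h, diluted in 0.9% saline and plated on Mueller Hinton agar (48 h, 37 °C). CFU counted and log10 CFU mL−1 plotted against time. Triplicate.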

The test system of data set [14] is Staphylococcus aureus. The experiment in a line: Disruption of biofilms against 48 hrs preformed Methicillin-resistant Staphylococcus aureus assessed as eradication of biofilms measured after 24 hrs by crystal violet staining method. The format is functional. Put shortly:
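MRSA (1 × 10^5 CFU mL−1, diluted 1:100) grown 48 h at 37 °C in tryptone soy broth with 3% glucose. […] Saline wash, 95% ethanol fixation 30 min, 0.1% crystal violet 30 min at 25 °C, elution with 95% ethanol, OD 545 nm. MBEC determined. Triplicate.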

The subject of data set [15] is Staphylococcus aureus. Put plainly: Anti-biofilm activity against Methicillin-resistant Staphylococcus aureus assessed as biofilm volume/area at 1XMIC measured after 48 hrs by crystal violet staining based phase contrast microscopy (reference value: 18.37 +/-1.14 um3/um2). The class given is functional.
Data set [16] concerns Staphylococcus aureus. Put plainly: Anti-biofilm activity against Methicillin-resistant Staphylococcus aureus assessed as biofilm substrate coverage at 1/2XMIC measured after 48 hrs by crystal violet staining based phase contrast microscopy (reference value: 81.43+/-3.57%). The format is functional.
Data set [17] deals with T1, 4,4'-diapophytoene synthase (Staphylococcus aureus) (UniProt A9JQL9).
T1 sequence (whole entry): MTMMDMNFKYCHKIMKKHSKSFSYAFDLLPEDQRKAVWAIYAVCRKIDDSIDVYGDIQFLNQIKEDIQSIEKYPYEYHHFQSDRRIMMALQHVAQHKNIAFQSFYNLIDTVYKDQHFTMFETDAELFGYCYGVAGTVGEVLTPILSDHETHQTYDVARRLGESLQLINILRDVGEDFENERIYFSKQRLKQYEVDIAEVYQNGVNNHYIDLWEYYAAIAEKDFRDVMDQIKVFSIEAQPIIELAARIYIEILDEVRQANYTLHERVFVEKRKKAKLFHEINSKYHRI
The experiment in a line: Inhibition of CrtM in Methicillin-resistant Staphylococcus aureus assessed as reduction in staphyloxanthin level at 1/4XMIC measured after 24 hrs by spectroscopic analysis. Put shortly: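 Cells pelleted, PBS-washed, extracted overnight in methanol at 37 °C. Supernatant absorbance read at 462 nm (staphyloxanthin), 286 nm (4,4′-diapophytoene), 435 nm (4,4′-diaponeurosporene) or 455 nm (4,4′-diaponeurosporenic acid). % inhibition = (control − treated)/control × 100.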

The nature of data set [18]: Toxicity against Galleria mellonella assessed as visible injury at 20 mg/kg measured every 12 hrs for 120 hrs. The class given is organism-based. The following applies: in vivo. Put shortly: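 Uninfected Galleria mellonella larvae (0.2–0.4 g, ten per group) given 20 mg kg−1 compound, alongside untreated, PBS and PBS + 2% DMSO vehicle controls; held at 37 °C and checked every 12 h for 120 h. Larvae that turned black and gave no response to stimulus counted dead; percentage survival recorded.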

Data set [19] in a line: Toxicity against Galleria mellonella assessed as survival rate of larva at 20 mg/kg measured every 12 hrs for 120 hrs. The class given is organism-based. The note with it: in vivo. Put shortly:
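Uninfected Galleria mellonella larvae (0.2–0.4 g, 10 per group) given 20 mg kg−1. Controls: untreated, PBS, and PBS + 2% DMSO vehicle. Held at 37 °C and monitored every 12 h for 120 h; larvae that were black and unresponsive counted dead. Percentage survival plotted.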

The subject of data set [20] is Staphylococcus aureus. Put plainly: Antibacterial activity against Methicillin-resistant Staphylococcus aureus infected in Galleria mellonella assessed as larva's survial rate at 2.5 mg/kg measured after 24 to 48 hrs. The class given is functional. The note with it: time 24-48 hrs. Put shortly:
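Galleria mellonella larvae (0.2–0.4 g, 10 per group) injected in the last proleg with MRSA at 5 × 10^8 ± 0.2 cells per larva, then given 2.5, 5 or 10 mg kg−1. Controls: untreated, PBS, and PBS + 2% DMSO vehicle. Held at 37 °C and checked every 12 h; larvae that were black and unresponsive counted dead. Bacterial burden by CFU at 0, 24 and 48 h.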

In general, MIC refers to the least concentration at which growth counts as inhibited. The MBC is the lowest tested concentration that kills the bacteria rather than only halting them. One may read the IC50 as the concentration at which inhibition is half-maximal. In general, inhibition refers to the change of the read-out against control, counted positive when it falls. As for `Cc1ccc(C(C)C)c(OCc2cn(CCCN3C(=O)C(=O)c4ccccc43)nn2)c1`, the zone of inhibition at 50 µM with Staphylococcus aureus [1] stood at 28.6 mm; in the data set on Staphylococcus aureus [2] it was 27.1 mm; in the data set on Enterococcus faecalis it was 20.2 mm; in the data set on Klebsiella pneumoniae [3] it was 21.4 mm; in the data set on Klebsiella pneumoniae [4], 21.2 mm; with Escherichia coli [5], 22.1 mm. The values for the zone of inhibition at 50 µM with Escherichia coli [6], with Enterobacter cloacae and with Acinetobacter baumannii were 19.3 mm, 19.2 mm and 18.3 mm, respectively. Moreover, the MIC with Staphylococcus aureus [7], in the data set with Staphylococcus aureus [8] and in the data set on Staphylococcus aureus [9] was 1.9 µM (≈ 0.795 µg/mL) in each case. Also, the MBC with Staphylococcus aureus [10] is 3.9 µM (≈ 1.63 µg/mL). In data set [11], the IC50 at 72 h was found to be 125 µM. In addition, the selectivity ratio in data set [12] came out at 65. For the same molecule, the outcome with Staphylococcus aureus [13] was Active. The MBEC in the data set with Staphylococcus aureus [14] turned out to be 7.8 µM. Besides, the Activity in the data set on Staphylococcus aureus [15] is given as 1.57 um3/um2; in the data set on Staphylococcus aureus [16], 19.12%; in data set [18], “Non-Toxic”; in the data set on Staphylococcus aureus [20], 80%. Also, the inhibition in data set [17] amounted to 86%. Further, the survival at 120 h in [19] came to 90%.
